Assay results published in ChEMBL document CHEMBL1799968, “Dimethyl-diphenyl-propanamide derivatives as nonsteroidal dissociated glucocorticoid receptor agonists” (J Med Chem, 2010).

Tests used:
Rattus norvegicus [1] = test: Toxicity in Sprague-Dawley rat assessed as increase in serum glucose level at 30 mg/kg, po after 6 hrs; type: organism-based; set-up: dose 30 mg/kg, route oral; conditions: in vivo
Procedure, shortened: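 Male SD rats, fasted overnight plus up to 6 h, were given a single oral dose in a biologically acceptable medium. At 6 h they were euthanised with CO2, and blood was taken by intracardiac puncture. Serum glucose was measured by the hexokinase method on an automated chemistry analyzer.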

Rattus norvegicus [2] = test: Toxicity in Sprague-Dawley rat assessed as induction of TAT activity in liver homogenates at 30 mg/kg, po after 6 hrs; type: organism-based; set-up: dose 30 mg/kg, route oral; conditions: in vivo
Procedure, shortened: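 Male SD rats, fasted, single oral dose. Liver was biopsied 6 h postdose, snap frozen, homogenised in 150 mM KCl and centrifuged. Protein-normalised supernatants were assayed for TAT activity, read as OD at 340 nm. Values are given as % of TAT activity in prednisolone-treated (30 mg/kg) rats.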

[3] = molecular target: T1, Mineralocorticoid receptor (Homo sapiens, UniProt P08235); test: Agonist activity at mineralocorticoid receptor in human A549 cells; type: functional, cell-based
T1 sequence (P08235 whole entry): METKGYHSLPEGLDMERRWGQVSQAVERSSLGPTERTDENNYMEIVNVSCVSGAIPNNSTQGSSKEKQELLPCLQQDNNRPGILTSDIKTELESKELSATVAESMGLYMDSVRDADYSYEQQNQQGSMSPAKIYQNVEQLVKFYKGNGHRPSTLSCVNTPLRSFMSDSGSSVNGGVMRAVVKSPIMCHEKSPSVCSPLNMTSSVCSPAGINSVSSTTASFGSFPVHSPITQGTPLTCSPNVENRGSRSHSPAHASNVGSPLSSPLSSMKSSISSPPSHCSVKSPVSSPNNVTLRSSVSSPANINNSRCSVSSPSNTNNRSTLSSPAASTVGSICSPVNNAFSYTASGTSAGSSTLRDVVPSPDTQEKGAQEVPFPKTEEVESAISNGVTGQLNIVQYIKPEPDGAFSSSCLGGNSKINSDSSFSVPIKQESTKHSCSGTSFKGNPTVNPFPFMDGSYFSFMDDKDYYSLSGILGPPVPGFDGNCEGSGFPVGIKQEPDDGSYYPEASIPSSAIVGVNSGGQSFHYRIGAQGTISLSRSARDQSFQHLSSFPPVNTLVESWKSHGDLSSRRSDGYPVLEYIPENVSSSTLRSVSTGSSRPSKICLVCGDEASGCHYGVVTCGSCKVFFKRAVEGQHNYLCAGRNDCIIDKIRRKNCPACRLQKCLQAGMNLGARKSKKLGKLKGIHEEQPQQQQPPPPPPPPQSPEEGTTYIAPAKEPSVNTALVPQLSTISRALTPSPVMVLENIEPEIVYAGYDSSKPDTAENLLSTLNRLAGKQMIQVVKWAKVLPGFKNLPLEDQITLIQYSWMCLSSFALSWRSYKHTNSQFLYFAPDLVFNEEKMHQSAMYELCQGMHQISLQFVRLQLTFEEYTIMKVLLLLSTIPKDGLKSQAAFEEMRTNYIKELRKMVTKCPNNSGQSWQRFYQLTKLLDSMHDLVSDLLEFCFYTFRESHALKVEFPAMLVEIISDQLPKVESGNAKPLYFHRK

Estrogen receptor = molecular target: T2, Estrogen receptor (Homo sapiens, UniProt P03372); test: Binding affinity to ERalpha by fluorescence polarization assay
T2 sequence (P03372 whole entry): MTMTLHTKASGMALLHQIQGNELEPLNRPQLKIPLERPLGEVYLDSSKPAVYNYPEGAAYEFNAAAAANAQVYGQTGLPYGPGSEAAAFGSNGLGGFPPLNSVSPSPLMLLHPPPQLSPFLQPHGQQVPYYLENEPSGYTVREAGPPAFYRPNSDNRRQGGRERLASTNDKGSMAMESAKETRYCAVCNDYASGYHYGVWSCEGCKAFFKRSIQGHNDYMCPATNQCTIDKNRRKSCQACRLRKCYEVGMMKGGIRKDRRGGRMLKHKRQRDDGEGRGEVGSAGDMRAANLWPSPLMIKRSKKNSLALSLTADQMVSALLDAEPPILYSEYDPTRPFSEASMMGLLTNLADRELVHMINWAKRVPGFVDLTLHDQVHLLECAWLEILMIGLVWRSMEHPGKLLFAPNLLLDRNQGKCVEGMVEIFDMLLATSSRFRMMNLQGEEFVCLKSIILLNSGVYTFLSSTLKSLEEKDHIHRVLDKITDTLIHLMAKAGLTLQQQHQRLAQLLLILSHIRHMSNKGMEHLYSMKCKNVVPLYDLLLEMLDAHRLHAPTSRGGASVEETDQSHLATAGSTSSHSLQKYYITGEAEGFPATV
Procedure, shortened: (§1)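 Fluorescence polarization competition of test compound against a fluorescently labelled ligand for binding to full-length receptor or its ligand-binding domain.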

Rattus norvegicus [4] = test: Antiinflammatory activity in po dosed carrageenan-induced paw edema Sprague-Dawley rat model assessed as inhibition of hind paw swelling after 5 hrs post carrageenan challenge; type: functional
Procedure, shortened: (§2)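 Male SD rats, fasted overnight plus up to 6 h more. Baseline hind paw volume taken by water plethysmometer. A single oral dose was given in a biologically acceptable medium. 2 h later, under anaesthesia, 1% carrageenan in PBS was injected subcutaneously into both hind paws. Volume was read 3 h post challenge, and swelling was taken as post-challenge minus baseline.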

Rattus norvegicus [5] = test: Antiinflammatory activity against carrageenan-induced paw edema Sprague-Dawley rat model assessed as inhibition of hind paw swelling at 30 mg/kg, po measured after 5 hrs post carrageenan challenge; type: functional; procedure, shortened: as §2
Progesterone receptor = molecular target: T3, Progesterone receptor (Homo sapiens, UniProt P06401); test: Binding affinity to progesterone receptor by fluorescence polarization assay; procedure, shortened: as §1
T3 sequence (P06401 whole entry): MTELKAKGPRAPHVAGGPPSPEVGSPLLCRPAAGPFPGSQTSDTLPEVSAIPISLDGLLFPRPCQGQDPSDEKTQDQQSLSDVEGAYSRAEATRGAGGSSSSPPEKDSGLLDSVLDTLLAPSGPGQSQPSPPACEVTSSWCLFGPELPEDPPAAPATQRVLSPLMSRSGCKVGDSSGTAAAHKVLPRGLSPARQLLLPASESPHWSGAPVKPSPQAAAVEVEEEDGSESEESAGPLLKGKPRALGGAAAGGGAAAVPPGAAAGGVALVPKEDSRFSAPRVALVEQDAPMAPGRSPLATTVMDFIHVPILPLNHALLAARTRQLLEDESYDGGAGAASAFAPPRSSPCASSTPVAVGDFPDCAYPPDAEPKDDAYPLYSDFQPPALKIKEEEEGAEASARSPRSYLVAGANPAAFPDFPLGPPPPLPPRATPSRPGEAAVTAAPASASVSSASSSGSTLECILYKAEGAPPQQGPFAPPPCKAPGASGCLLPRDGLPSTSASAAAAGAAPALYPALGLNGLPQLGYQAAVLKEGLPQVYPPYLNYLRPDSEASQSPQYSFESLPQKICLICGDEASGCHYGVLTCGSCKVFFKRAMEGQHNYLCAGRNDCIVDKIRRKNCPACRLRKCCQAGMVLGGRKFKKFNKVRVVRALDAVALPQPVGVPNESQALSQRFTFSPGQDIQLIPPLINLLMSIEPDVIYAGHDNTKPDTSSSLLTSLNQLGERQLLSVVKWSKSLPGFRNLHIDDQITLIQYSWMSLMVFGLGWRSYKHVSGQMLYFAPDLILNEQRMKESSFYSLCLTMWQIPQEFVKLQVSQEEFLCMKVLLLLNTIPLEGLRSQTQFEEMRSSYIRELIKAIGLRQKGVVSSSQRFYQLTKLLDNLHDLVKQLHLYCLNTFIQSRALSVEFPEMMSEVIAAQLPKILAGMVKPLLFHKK

Androgen receptor = molecular target: T4, Androgen receptor (Homo sapiens, UniProt P10275); test: Binding affinity to androgen receptor by fluorescence polarization assay; procedure, shortened: as §1
T4 sequence (P10275 whole entry): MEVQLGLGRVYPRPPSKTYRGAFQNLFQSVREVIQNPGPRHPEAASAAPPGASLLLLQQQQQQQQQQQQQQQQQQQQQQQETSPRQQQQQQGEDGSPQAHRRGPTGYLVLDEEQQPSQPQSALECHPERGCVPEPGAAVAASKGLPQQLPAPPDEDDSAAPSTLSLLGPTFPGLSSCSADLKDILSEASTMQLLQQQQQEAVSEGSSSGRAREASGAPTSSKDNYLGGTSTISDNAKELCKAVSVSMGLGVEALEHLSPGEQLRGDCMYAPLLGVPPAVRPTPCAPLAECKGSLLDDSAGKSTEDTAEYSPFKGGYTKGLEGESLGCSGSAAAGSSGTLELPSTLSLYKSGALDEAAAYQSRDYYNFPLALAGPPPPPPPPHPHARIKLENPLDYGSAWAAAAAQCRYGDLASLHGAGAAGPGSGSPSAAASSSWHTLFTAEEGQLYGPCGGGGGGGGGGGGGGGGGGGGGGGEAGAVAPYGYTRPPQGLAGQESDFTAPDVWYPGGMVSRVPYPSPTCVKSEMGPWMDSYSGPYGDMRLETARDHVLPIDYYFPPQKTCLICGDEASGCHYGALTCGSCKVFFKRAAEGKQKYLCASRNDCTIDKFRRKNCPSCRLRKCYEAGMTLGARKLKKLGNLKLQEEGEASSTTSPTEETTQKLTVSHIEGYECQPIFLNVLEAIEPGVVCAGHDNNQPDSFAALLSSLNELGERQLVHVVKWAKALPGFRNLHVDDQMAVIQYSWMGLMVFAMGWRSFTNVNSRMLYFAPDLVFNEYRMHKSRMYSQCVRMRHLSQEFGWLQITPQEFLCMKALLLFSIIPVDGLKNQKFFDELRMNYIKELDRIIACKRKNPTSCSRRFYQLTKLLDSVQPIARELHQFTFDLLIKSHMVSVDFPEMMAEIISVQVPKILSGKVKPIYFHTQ

| EC50 [3] [nM] | Ki (Estrogen receptor) [nM] | Ki (Progesterone receptor) [nM] | Ki (Androgen receptor) [nM] | Compound | Activity (Rattus norvegicus [1]) | Activity (Rattus norvegicus [2]) | ED50 (Rattus norvegicus [4]) [mg/kg] | inhibition (INH) (Rattus norvegicus [5]; 30 mg/kg) [%] | inhibition in vivo at 30 mg/kg (Rattus norvegicus [5]; Rattus norvegicus, Sprague-Dawley, po, 5 h) [%] |
| --- | --- | --- | --- | --- | --- | --- | --- | --- | --- |
| 2 | > 5000 |  |  | C[C@]12C=CC(=O)C=C1CC[C@@H]1[C@@H]2[C@@H](O)C[C@@]2(C)[C@H]1CC[C@]2(O)C(=O)CO [PREDNISOLONE] | Toxic | Toxic | 19 | 42 | 57 |
| > 5000 | > 50000 | 55 | 993 | CC(C)(C(=O)Nc1nncs1)[C@@H](c1ccccc1)c1ccc(O)c(F)c1 |  |  |  |  |  |
